Bioassay records deposited in PubChem BioAssay by several laboratories.
Measles CPE = compounds protecting cells from measles virus cytopathic effect, primary screen, measles RdRp inhibitor project, single point, MLSMR library, absorbance | AID 841, 2007 | protection (pct of control), % at 4 µM | Measles virus-infected cells, CPE protection | 140,000 compounds, 1.5% hits; in the data active = protection mostly above about 24%, no sharp cut-off; inactive = mostly below about 26%
Yeast life ext = compounds extending yeast replicative lifespan, primary screen, S. cerevisiae, OD615 | S. cerevisiae growth with nicotinamide; deaD strain in restrictive glucose medium | inhibition of the nicotinamide effect, % at 10 µM | 130,000 compounds, 0.68% hits;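 active = inhibition above a set limit, placed 3 SD over the median of all compounds, cut at about 26% in these data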;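 note: 0% = nicotinamide-treated wells and 100% = cells grown without nicotinamide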
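Buffer or medium: CSMM-D glucose medium, restrictive; test system: modified budding yeast, DeaD strain; compound: single dose 10 µM compound, 0.25% DMSO; schedule: culture preincubation 4 h, compound exposure 48 h, both 30 °C; detection: optical density (absorbance) at 615 nm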
Phagocyt inh = inhibitors of macrophage phagocytosis, primary screen, imaging, J774A.1 cells, IgG beads | J774A.1 macrophage IgG-bead phagocytosis | inhibition, % at 5 µM | 110,000 compounds, 0.07% hits;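 active = inhibition above the mean of the plate negative controls plus 5 SD, cut at about 13% in these data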;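 note: phagocytic index as fraction of beads internalized from green versus red external bead signal; plate controls were DMSO negative control for no effect and cytochalasin-D positive control for full effect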
RAM network inh = inhibitors of the yeast RAM network, primary screen, dse1pr::URA3 reporter, 5-FOA selection; S. cerevisiae dse1pr::URA3 reporter, 5-FOA growth OD615, 2 d; analog-sensitive cbk1-as2 kinase mutant strain; 190,000 compounds, 1.8% hits; inhibition, % at 50 µM; AID 868, 2007;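 active = inhibition above a set limit, 3 SD over mean compound inhibition, cut at about 8.4% in these data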;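 note: 0% = DMSO-only wells with no growth and 100% = 10 µM 1-NA-PP1 full growth; inhibition rescues growth on 5-FOA so higher OD means more RAM inhibition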
BB579 growth dn = growth inhibitors of yeast BB579 in restrictive medium, primary screen, yeast lifespan-shortening project, S. cerevisiae | OD615, 48 h | inhibition, % at 10 µM | 140,000 compounds, 0.51% hits | AID 804, 2007;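 active = inhibition above a set limit, 3 SD over the mean compound inhibition, cut at about 44% in these data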
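System: Saccharomyces cerevisiae DeaD strain BB579, replicative lifespan model yeast | Buffer or medium: Restrictive glucose-based CSMM-D medium | Times: 4 h preincubation and 48 h exposure at 30 °C | Detection: OD615 turbidity measurement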
* hit, by the source's call; nt = no result shown. An excerpt weighted towards active compounds, which were near 3.6% of everything screened.

SMILES	Measles CPE	Yeast life ext	Phagocyt inh	RAM network inh	BB579 growth dn
Cc1ccc(/C(N)=N/OC(=O)c2ccc(Cl)cc2Cl)cc1	2	-11	0	2	99*
c1ccc2ncc(-n3cnnn3)cc2c1	38*	-4	2	0	-86
O=C(Nc1ccc2c(c1)OCCO2)NC1(C(F)(F)F)Oc2ccccc2O1	11	30*	0	1	-49
N#CC(c1cccc(Cl)c1)c1ccc2c(C(F)(F)F)cc(C(F)(F)F)nc2n1 (stereo not given)	2	-11	-2	4	63*
C=CCN1C(=O)C(Cc2ccc(Br)cc2)S/C1=N\N=C\c1ccco1 (stereo not given)	5	7	nt	10.0*	-68
C=CCc1c(C)c(C#N)c2nc3ccccc3n2c1NCCN(C)C	1	-1	0	2	57*
Cc1cccc(-n2nc3c(c2NC(=O)c2ccco2)CS(=O)C3)c1C (stereo not given)	nt	nt	nt	1	nt
CCOc1ccc(CNC(=O)c2cc3oc4ccccc4c3n2C)cc1	89*	-11	nt	0	6
COc1ccc(C(C)(C)C)cc1NC(=O)C1C2C=CC(C2)C1C(=O)O (stereo not given)	34*	-7	-1	2	-22
O=C(NCc1ccccc1F)c1ccc(S(=O)(=O)Nc2cccc(C(F)(F)F)c2)cc1	31*	1	-2	1	-14
COc1cc(OC)c(C2SCCS2)c(OC)c1	33*	0	-2	1	-23
Cc1cccc(CC2S/C(=N/N=C/c3ccco3)N(c3ccccc3)C2=O)c1 (stereo not given)	13	0	nt	11*	-35
CCOc1ccc2nc(SCC(=O)c3cccs3)sc2c1	5	-12	7	1	-1
COc1ccc(C(C)(C)C)cc1NC(=O)C1CC=CCC1C(=O)O (stereo not given)	15	-8	-2	-2	-23
CCOc1ccc2nc(SCC(=O)N3c4ccccc4Sc4ccccc43)sc2c1	8	-2	-2	7	-30
CCOC(=O)C1(CC2CCCCO2)CCN(Cc2ccc(OC)cc2F)CC1 (stereo not given)	nt	nt	nt	0	nt
CCn1c(=O)c(C(=O)Nc2nc3ccccc3[nH]2)c(O)c2ccccc21	11	7	-2	0	67*
CCC1Oc2ccc(C)cc2N(CC(=O)N2CCN(c3ccc(F)cc3)CC2)C1=O (stereo not given)	28*	-9	0	1	-4
CCOc1cc(/C=C2/C(=O)ON=C2C)ccc1OCc1ccccc1	nt	nt	nt	10.4*	nt
COc1ccc(CNC(=O)C(c2ccco2)N(Cc2cccs2)C(=O)Cc2cccs2)cc1 (stereo not given)	7	1	nt	5	-86
CC(C)c1ccc2occ(-c3nn[nH]n3)c(=O)c2c1	22	59*	2	1	-27
CCOc1ccc2nc(SCC(=O)c3ccc(Cl)s3)sc2c1	19	1	nt	9.8*	-19
Cc1ccc2occ(-c3nn[nH]n3)c(=O)c2c1	7	14	0	-1	6
O=c1[nH]c(CSc2nnc(-c3ccccc3)n2-c2ccccc2)nc2ccccc12	28*	-3	-1	2	6
O=C(CN1C(=O)CSC1=O)Nc1ccc(C(=O)O)cc1	102*	-12	1	0	-6
SMILES	Measles CPE	Yeast life ext	Phagocyt inh	RAM network inh	BB579 growth dn
COc1cc(/C=N/NC(=O)c2cccc([N+](=O)[O-])c2)ccc1OCc1ccccc1	2	-16	nt	3	-41
CCOC(=O)c1cc(CC)sc1NC(=O)C(c1ccccc1)c1ccccc1	18	-8	nt	9.3*	-63
CCn1c(=O)c(C(=O)Nc2cnccn2)c(O)c2ccccc21	nt	nt	0	nt	nt
Cc1c(NC(=O)CSc2nnc3c4ccccc4n(CCc4ccccc4)c3n2)c(=O)n(-c2ccccc2)n1C	37*	-30	nt	1	-42
NC1=NC(=O)/C(=C/c2cn(CCC(=O)O)nc2-c2ccc(Cl)cc2)S1	6	2	-6	8.6*	-20
COC(=O)C(=Cc1ccc(OCc2ccc([N+](=O)[O-])cc2)c(OC)c1)C(=O)OC	11	-7	0	9.2*	-54
COCCCn1c(SCc2nc3ccccc3c(=O)[nH]2)nc2ccccc2c1=O	9	-5	nt	9.5*	-32
O=S(=O)(c1ccc(F)cc1)N1CCN(c2ccc(-c3ccccc3)nn2)CC1	nt	nt	nt	5	nt
CCOC(=O)c1cc(CC)sc1NC(=O)C1CC1	27	-15	-2	-2	27
CCOC(=O)c1cc(NC(=O)c2ccc(OC)cc2)c(=O)oc1-c1ccccc1	13	3	nt	11*	-11
O=C(NCCc1ccc(Cl)cc1)c1nnc(Cc2ccc(Cl)cc2)o1	14	4	nt	3	-31
COc1ccc(-c2cc(C(=O)N3CCN(c4ccccc4)CC3)no2)cc1OC	5	-8	0	4	-12
Cc1ccc(-n2nnnc2SCC(=O)NC2CCCc3ccccc32)cc1 (stereo not given)	9	-5	-5	5	-27
Cc1ccc(CN2CCN(/N=C/C=C/c3ccccc3[N+](=O)[O-])CC2)cc1	nt	nt	nt	-1	nt
Cn1c(N)c(S(=O)(=O)N2CCN(Cc3ccccc3)CC2)c(=O)n(C)c1=O	nt	nt	nt	-1	nt
CCN(CC)C(=O)c1ccc2c(c1[N+](=O)[O-])C(=O)c1ccccc1C2=O	16	12	-8	2	-5
O=C1SC(SCc2ccccc2)=N/C1=C\c1ccco1	23	10	-2	8.8*	-26
CCc1nc2ccccc2c(=O)n1NC(=O)c1c(O)c2ccccc2n(CC)c1=O	nt	nt	nt	2	nt
CCc1ccccc1Nc1nc(N)nc(COC(=O)c2cccn2C)n1	78*	-24	-1	2	-27
Cc1ccc(/C=C/C(=O)O)cc1S(=O)(=O)Nc1ccc2c(c1)OCO2	nt	nt	nt	8.8*	nt
OCCC1CN(Cc2ccc3c(c2)CCO3)CCN1Cc1ccc(F)cc1 (stereo not given)	nt	nt	nt	0	nt
O=C(COC(=O)c1cc(=O)[nH]c(=O)[nH]1)NCc1ccccc1	6	-1	-9	1	1
COc1cc2c(c(OC)c1)C(c1ccncc1)CC(=O)N2 (stereo not given)	16	0	-1	1	-34
COc1ccccc1NS(=O)(=O)c1cccc(C(=O)OCc2nc3ccccc3s2)c1	7	2	-6	8.4*	-19
CCn1c2ccccc2c2nnc(SCC(=O)Nc3c(C)n(C)n(-c4ccccc4)c3=O)nc21	3	-5	1	0	-45
Cc1cc(C)n2nc(SCC(=O)c3cc(C)n(CC4CCCO4)c3C)nc2n1 (stereo not given)	nt	nt	nt	3	nt
